The subject of data set [1] is COLO 320DM. Briefly: Antitumor activity against human COLO320DM cells xenografted in nude Balb/c mouse assessed as tumor growth inhibition at 15 mg/kg, po administered qd for 10 days measured on days 12, 17 and 21 post last dose. In kind it is functional. Particulars: 240 h, read-out: TGI. The method, boiled down: (§1)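 Tumor-bearing mice were randomized 2 days after inoculation into four groups: vehicle (1% starch, n = 4) and 15, 30 or 60 mg/kg (n = 5 each). Dosing was oral, once daily, for 10 days. Tumor size was measured by caliper on days 12, 17 and 21. Values are tumor volume reduction relative to vehicle-treated controls.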
A general note: In xenograft studies the graft and the host belong to different species.

The target of data set [2] is Protein mono-ADP-ribosyltransferase PARP16 (Homo sapiens, UniProt Q8N5Y8). The data set is described as follows: Inhibition of human PARP16 using NAD+ as substrate by fluorescence assay.
The subject of the next data set is Liver. The data set is described as follows: Intrinsic clearance in human liver microsomes at 3 uM incubated up to 45 mins in presence of NADPH by LC-MS/MS analysis. In kind it is ADME, microsome. The following applies: 0.75 h. Background: Microsomes from liver hold many membrane-bound enzymes, among them those of drug oxidation.
The nature of data set [3]: Apparent permeability across basolateral to apical side in MDCK cells expressing human MDR1 at 10 uM after 2 hrs by LC/MS/MS analysis. Particulars: dog. In kind it is ADME, cell-based, Canis lupus familiaris.
Another data set concerns the target Cytochrome P450 3A4 (Homo sapiens, UniProt P08684). The data set is described as follows: Inhibition of CYP3A4 in human liver microsomes using midazolam as substrate after 30 mins by LC-MS/MS analysis. In kind it is ADME.
A further data set has as its target Cytochrome P450 2C9 (Homo sapiens, UniProt P11712). The data set is described as follows: Inhibition of CYP2C9 in human liver microsomes using tolbutamide as substrate after 30 mins by LC-MS/MS analysis. In kind it is ADME.
Data set [4] relates to Mus musculus. Briefly: Clearance in ICR mouse at 5 mg/kg, po measured up to 24 hrs. In kind it is ADME, organism-based. The following applies: in vivo.
A short description of data set [5]: Oral bioavailability in Sprague-Dawley rat at 14 mg/kg measured up to 24 hrs postdose. It is filed as ADME, organism-based. The following applies: in vivo.
Data set [6] is described as follows: Cmax in Sprague-Dawley rat at 14 mg/kg, po measured up to 24 hrs postdose. On the set-up: dose 14 mg/kg, route oral. In kind it is ADME, organism-based. Particulars: in vivo.
The nature of data set [7]: Cmax in Beagle dog at 7 mg/kg, po measured up to 24 hrs postdose. In kind it is ADME, organism-based, Canis lupus familiaris. On the set-up: dose 7 mg/kg, route oral. Particulars: in vivo.
Data set [8] is described as follows: Drug excretion in Sprague-Dawley rat feces at 7 mg/kg, iv or 14 mg/kg, po measured up to 24 hrs by LC-MS/MS. In kind it is ADME, organism-based. The following applies: in vivo.
For data set [9], the system named is COLO 320DM. Briefly: Antitumor activity against human COLO320DM cells xenografted in nude Balb/c mouse assessed as tumor growth inhibition at 30 mg/kg, po administered qd for 10 days measured on days 12, 17 and 21 post last dose. It is filed as functional. Particulars: 240 h, read-out: TGI. A digest of the protocol: as §1
The test system of data set [10] is COLO 320DM. The data set is described as follows: Antitumor activity against human COLO320DM cells xenografted in nude Balb/c mouse assessed as tumor growth inhibition at 60 mg/kg, po administered qd for 10 days measured on days 12, 17 and 21 post last dose. The following applies: 240 h, read-out: TGI. It is filed as functional. A digest of the protocol: as §1

In data set [11] the test system is Mus musculus. The data set is described as follows: Toxicity in immunocompetent BDF1 mouse allografted with mouse P388 cells assessed as animal discomfort at 15 to 30 mg/kg, po administered qd for 10 days measured on day 12 post last dose. In kind it is organism-based. The following applies: in vivo, 240 h.

Where only a bound is given, the exact number is not on record here.

Chain of Protein mono-ADP-ribosyltransferase PARP16 (Q8N5Y8 whole entry): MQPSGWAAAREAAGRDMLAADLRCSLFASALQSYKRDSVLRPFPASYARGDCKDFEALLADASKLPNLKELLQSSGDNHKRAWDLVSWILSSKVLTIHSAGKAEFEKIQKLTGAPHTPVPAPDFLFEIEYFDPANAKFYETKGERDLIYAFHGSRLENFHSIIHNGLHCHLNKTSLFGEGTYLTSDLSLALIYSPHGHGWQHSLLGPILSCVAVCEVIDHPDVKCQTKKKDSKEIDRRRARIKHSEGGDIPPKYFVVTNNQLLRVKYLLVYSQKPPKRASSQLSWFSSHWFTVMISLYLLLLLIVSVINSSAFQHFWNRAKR
Chain of Cytochrome P450 2C9 (P11712 whole entry): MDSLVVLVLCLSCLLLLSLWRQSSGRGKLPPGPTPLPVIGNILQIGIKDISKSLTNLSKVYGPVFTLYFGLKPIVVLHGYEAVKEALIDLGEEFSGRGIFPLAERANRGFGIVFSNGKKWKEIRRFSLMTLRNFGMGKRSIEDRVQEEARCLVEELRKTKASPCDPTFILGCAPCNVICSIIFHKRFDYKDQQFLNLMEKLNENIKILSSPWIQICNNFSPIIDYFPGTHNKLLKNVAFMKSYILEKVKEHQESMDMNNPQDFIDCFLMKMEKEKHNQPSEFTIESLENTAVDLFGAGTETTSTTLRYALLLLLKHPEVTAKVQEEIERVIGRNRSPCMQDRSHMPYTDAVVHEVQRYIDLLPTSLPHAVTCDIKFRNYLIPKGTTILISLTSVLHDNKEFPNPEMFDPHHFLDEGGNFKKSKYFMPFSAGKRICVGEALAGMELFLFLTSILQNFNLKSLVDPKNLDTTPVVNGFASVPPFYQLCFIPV
Chain of Cytochrome P450 3A4 (P08684 whole entry): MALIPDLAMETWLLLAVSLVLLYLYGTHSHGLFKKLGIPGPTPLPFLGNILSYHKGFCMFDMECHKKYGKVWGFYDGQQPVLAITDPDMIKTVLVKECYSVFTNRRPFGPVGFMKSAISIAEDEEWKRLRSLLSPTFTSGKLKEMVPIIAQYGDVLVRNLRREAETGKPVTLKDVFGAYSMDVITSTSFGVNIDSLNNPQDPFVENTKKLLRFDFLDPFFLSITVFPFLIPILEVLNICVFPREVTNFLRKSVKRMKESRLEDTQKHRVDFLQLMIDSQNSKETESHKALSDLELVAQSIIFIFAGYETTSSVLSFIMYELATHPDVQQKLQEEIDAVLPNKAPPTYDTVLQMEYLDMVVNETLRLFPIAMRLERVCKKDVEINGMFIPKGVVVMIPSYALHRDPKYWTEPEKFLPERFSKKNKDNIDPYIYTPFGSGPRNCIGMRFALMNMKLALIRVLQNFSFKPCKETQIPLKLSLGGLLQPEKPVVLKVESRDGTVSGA

As a reminder, the IC50 is the concentration at which inhibition is half-maximal. Read a low IC50 as greater potency. In general, bioavailability refers to dose-corrected exposure relative to a reference, in per cent. A low value points to little systemic uptake. By Cmax is commonly meant the maximum level reached in the sampled fluid or tissue. With `N#Cc1ccc2c(c1)[nH]c(=O)n2[C@H]1C[C@H](c2nnc(-c3ccncn3)n2-c2ccccc2Cl)C1`, the inhibition in vivo at 15 mg/kg in the data set on COLO 320DM [1] came to 53%. Further, the IC50 was > 10 µM in data set [2], 1.3 µM against Cytochrome P450 3A4 and 11.9 µM at Cytochrome P450 2C9. Further, the CLH in the data set on Liver is 14.8 µL/min/mg. Moreover, the Papp in data set [3] came to 28.2 ×10⁻⁷ cm/s. This compound also had a clearance in the data set on Mus musculus [4] of 567 mL/min/kg. The compound further yielded a bioavailability in data set [5] of 35%. Also, the Cmax in [6] is 843 ng/mL; in [7] it was 5850 ng/mL. Also, the Drug excretion entry in data set [8] is listed as “Metabolite_Notdetected”. The inhibition in vivo at 30 mg/kg in the data set with COLO 320DM [9] turned out to be 63%. Further, the inhibition in vivo at 60 mg/kg with COLO 320DM [10] turned out to be 63%. The Activity result in the data set on Mus musculus [11] was “Non-Toxic”.

Source of the values: ChEMBL document CHEMBL4028904, “Discovery of a Novel Series of Tankyrase Inhibitors by a Hybridization Approach” (J Med Chem, 2017).
